Measured values as given in PubChem BioAssay AID652287 (Sanford-Burnham Center for Chemical Genomics, 2013).
Several values for one entry are separate records, joined by “and”; a condition that tells them apart may be missing. Identical values can stand only once. Activity calls are given as the source filed them.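 The calls were made as follows: active = compounds with IC50 of 20 µM or lower; inactive = the rest.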

Biological target: Fatty acid synthase (Homo sapiens) (UniProt P49327)
Test: FAS thioesterase domain inhibitors, SAR follow-up, biochemical, endpoint fluorescence, OMFH substrate, round 2, powder samples (AID 652287)
Details: recombinant FAS-TE, OMFH fluorogenic substrate
Summary of the method: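 Read-out basis: Fluorescence of released enzymatic product, across compound doses | System: FAS-TE enzyme | Amount: 0.9 µM FAS-TE enzyme, final | Times: Enzyme reaction 60 min at room temperature | Doses: Dose-response series, 5.5% DMSO final | Detection: Fluorescence endpoint, Ex 480 nm, Em 540 nm | Reagent: OMFH fluorogenic substrate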

Chain of Fatty acid synthase (Homo sapiens) (P49327 whole entry, looked up, the tested form may be a part): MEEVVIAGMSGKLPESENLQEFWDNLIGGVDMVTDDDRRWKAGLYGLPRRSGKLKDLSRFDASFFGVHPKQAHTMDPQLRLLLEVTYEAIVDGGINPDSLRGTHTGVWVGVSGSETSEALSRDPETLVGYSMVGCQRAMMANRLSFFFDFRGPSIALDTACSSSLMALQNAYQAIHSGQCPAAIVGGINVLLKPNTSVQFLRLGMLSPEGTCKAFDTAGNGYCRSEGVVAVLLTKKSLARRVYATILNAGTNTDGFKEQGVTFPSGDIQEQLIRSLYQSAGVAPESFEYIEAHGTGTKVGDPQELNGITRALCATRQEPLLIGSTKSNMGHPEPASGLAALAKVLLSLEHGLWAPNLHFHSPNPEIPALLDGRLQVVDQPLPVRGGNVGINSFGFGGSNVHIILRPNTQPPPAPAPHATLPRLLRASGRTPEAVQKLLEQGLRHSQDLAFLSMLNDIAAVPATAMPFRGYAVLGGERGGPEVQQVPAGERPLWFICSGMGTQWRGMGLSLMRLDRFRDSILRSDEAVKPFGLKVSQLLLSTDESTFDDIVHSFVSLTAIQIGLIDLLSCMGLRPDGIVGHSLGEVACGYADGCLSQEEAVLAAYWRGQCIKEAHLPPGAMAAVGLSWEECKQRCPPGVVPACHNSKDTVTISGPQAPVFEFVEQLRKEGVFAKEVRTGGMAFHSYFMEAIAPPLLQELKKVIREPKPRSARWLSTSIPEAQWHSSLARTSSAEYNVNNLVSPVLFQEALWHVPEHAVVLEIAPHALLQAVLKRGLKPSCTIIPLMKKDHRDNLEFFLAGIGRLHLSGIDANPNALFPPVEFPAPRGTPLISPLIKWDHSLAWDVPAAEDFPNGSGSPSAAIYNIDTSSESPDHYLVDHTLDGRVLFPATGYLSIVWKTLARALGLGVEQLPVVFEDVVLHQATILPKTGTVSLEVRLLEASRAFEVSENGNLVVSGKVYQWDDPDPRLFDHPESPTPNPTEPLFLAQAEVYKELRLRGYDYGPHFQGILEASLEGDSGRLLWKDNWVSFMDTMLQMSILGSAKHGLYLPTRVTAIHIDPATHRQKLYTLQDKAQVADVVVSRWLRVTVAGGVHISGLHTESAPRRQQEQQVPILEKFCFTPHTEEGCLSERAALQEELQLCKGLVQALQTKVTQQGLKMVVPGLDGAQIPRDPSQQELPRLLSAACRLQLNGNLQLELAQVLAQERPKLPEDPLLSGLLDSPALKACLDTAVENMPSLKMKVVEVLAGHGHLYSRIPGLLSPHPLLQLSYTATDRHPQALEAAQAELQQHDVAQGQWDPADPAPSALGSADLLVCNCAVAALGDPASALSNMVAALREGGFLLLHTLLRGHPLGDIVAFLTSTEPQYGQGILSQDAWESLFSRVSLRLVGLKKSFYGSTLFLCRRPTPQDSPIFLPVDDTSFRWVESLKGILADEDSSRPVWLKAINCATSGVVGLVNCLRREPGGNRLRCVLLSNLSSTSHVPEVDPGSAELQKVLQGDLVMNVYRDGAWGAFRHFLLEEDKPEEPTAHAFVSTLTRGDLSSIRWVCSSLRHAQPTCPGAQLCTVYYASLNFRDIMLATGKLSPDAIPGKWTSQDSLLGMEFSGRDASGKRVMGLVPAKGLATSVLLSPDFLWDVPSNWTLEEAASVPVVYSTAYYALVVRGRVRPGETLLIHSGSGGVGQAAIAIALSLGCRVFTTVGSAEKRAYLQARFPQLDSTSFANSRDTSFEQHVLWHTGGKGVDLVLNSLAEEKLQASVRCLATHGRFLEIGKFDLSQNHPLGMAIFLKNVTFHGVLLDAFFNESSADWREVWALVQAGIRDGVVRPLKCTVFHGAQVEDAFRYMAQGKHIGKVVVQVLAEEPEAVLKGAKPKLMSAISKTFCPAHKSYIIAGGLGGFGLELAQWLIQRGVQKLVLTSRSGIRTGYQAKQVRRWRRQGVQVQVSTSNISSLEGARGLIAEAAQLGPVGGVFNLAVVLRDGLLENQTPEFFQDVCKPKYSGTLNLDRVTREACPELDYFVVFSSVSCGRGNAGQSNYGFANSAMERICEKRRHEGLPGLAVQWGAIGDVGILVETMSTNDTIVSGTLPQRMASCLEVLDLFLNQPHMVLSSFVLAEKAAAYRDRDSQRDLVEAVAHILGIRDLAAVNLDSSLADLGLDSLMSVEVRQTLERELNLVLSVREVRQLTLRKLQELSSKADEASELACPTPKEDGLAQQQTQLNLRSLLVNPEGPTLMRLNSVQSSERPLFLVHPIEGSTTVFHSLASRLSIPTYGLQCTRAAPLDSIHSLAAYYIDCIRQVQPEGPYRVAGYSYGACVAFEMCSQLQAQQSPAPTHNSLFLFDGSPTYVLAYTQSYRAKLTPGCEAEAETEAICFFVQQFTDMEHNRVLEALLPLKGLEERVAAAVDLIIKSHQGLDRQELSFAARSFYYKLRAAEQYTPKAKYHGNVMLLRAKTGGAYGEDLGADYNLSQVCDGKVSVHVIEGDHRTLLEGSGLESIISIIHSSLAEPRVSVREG

**Q.** CC(C)CC(=O)Nc1nc(-c2ccc(S(=O)(=O)N3CCC(C)CC3)cc2)cs1 was tested. Which IC50 did it give?
**A.** Its IC50 is “inactive”.

**Q.** With CCC(C)C(=O)Nc1nc(-c2ccc(S(=O)(=O)N3CCC(C)CC3)cc2)cs1 (stereo not drawn) as the compound, how does the IC50 read?
**A.** The IC50 was 409 nM.

**Q.** For CC(C)CC(=O)Nc1nc(-c2ccc(S(=O)(=O)N3CCCC3)cc2)cs1, which IC50 is on record?
**A.** Its IC50 is 1640 nM.

**Q.** CCCCCC(=O)Nc1nc(-c2ccc(S(=O)(=O)N(CC)CC)cc2)cs1 was tested. Which IC50 did it give?
**A.** Its IC50 is 196 nM.

**Q.** CCCCCC(=O)Nc1nc(-c2ccc(S(=O)(=O)N3CCCCC3C)cc2)cs1 (stereo not drawn) was tested. Which IC50 did it give?
**A.** Its IC50 is 580 nM.

**Q.** With CCCCCCC(=O)Nc1nc(-c2ccc(S(=O)(=O)N3CCCCC3C)cc2)cs1 (stereo not drawn) as the compound, how does the IC50 read?
**A.** Its IC50 is 4320 nM.

**Q.** Which IC50 does the source give for CCC(CC)C(=O)Nc1nc(-c2ccc(S(=O)(=O)N3CCCC3)cc2)cs1 here?
**A.** Its IC50 is 257 nM.

**Q.** CCC(CC)C(=O)Nc1nc(-c2ccc(S(=O)(=O)N(CC)CC)cc2)cs1 was tested. Which IC50 did it give?
**A.** Its IC50 is 328 nM.

**Q.** CCCCCCCCCCC[C@H](C[C@@H]1OC(=O)[C@H]1CCCCCC)OC(=O)[C@@H](NC=O)C(C)C was tested. Which IC50 did it give?
**A.** The IC50 was 107 nM.

**Q.** How did the IC50 turn out when CCC(C)C(=O)Nc1nc(-c2ccc(S(=O)(=O)N3CCCCC3C)cc2)cs1 (stereo not drawn) was run?
**A.** Its IC50 is 285 nM.

**Q.** For CCCCCCC(=O)Nc1nc(-c2ccc(S(=O)(=O)N3CCCC3)cc2)cs1, which IC50 is on record?
**A.** Its IC50 is 846 nM.

**Q.** For CCCCCCC(=O)Nc1nc(-c2ccc(S(=O)(=O)N(CC)CC)cc2)cs1, which IC50 is on record?
**A.** The IC50 was 1390 nM.

**Q.** For CCCCCCC(=O)Nc1nc(-c2ccc(S(=O)(=O)N3CCC(C)CC3)cc2)cs1, which IC50 is on record?
**A.** The IC50 was 4470 nM.

**Q.** For CCC(C)C(=O)Nc1nc(-c2ccc(S(=O)(=O)N3CCCC3)cc2)cs1 (stereo not drawn), which IC50 is on record?
**A.** Its IC50 is 145 nM.

**Q.** For CCCCC(=O)Nc1nc(-c2ccc(S(=O)(=O)N3CCOCC3)cc2)cs1, which IC50 is on record?
**A.** The IC50 was 204 nM.

**Q.** Which IC50 does the source give for CCC(C)C(=O)Nc1nc(-c2ccc(S(=O)(=O)N(CC)CC)cc2)cs1 (stereo not drawn) here?
**A.** Its IC50 is 1130 nM and 154 nM.

**Q.** CCCCC(=O)Nc1nc(-c2ccc(S(=O)(=O)N3CCCCC3C)cc2)cs1 (stereo not drawn) was tested. Which IC50 did it give?
**A.** Its IC50 is 382 nM.

**Q.** For Cn1c(SCC(=O)Nc2ncc(C(F)(F)F)cc2Cl)nnc1-c1ccc(Cl)cc1, which IC50 is on record?
**A.** Its IC50 is 686 nM.

**Q.** CCCCCC(=O)Nc1nc(-c2ccc(S(=O)(=O)N3CCCC3)cc2)cs1 was tested. Which IC50 did it give?
**A.** The IC50 was 141 nM.

**Q.** For CN(Cc1ccc(C(C)(C)C)cc1)C(=O)Cc1ccc(S(=O)(=O)N2CCOCC2)s1, which IC50 is on record?
**A.** Its IC50 is 343 nM.

**Q.** How did the IC50 turn out when CCCCCC(=O)Nc1nc(-c2ccc(S(=O)(=O)N3CCC(C)CC3)cc2)cs1 was run?
**A.** The IC50 was 745 nM.

**Q.** Which IC50 does the source give for CC1CCN(S(=O)(=O)c2ccc(-c3csc(NC(=O)C(C)C)n3)cc2)CC1 here?
**A.** The IC50 was 511 nM.

**Q.** Which IC50 does the source give for CCC(CC)C(=O)Nc1nc(-c2ccc(S(=O)(=O)N3CCC(C)CC3)cc2)cs1 here?
**A.** The IC50 was 1830 nM.
